Test [1] addresses T1, Polyamine deacetylase HDAC10 (Homo sapiens, UniProt Q969S8).
T1 sequence (Q969S8 whole entry): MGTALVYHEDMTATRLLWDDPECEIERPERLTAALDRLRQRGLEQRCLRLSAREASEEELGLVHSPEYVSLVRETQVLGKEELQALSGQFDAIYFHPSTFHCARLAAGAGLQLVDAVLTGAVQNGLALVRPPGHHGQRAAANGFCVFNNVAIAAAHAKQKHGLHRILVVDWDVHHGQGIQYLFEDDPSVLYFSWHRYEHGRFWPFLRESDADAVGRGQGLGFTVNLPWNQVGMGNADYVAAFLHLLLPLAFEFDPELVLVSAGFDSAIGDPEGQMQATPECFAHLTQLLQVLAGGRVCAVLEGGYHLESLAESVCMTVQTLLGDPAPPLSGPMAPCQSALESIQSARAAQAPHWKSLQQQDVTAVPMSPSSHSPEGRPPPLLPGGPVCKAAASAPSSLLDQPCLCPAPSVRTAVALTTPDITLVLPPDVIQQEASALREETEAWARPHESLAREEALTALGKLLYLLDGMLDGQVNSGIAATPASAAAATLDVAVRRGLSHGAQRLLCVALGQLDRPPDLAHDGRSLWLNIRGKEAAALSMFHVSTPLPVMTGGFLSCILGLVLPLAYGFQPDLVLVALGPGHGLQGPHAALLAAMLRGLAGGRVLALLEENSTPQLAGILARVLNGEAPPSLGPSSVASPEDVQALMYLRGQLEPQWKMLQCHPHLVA
Briefly: Inhibition of HDAC10 (unknown origin) incubated for 30 mins in presence of BSA and DTT by fluorescence assay. A digest of the protocol:
(§1)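 Purified HDAC isoforms were tested up to a maximum of 1 μM. IC50 values are averages of duplicate experiments. Disulfide compounds were pretreated with DTT to reduce the disulfide bond.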

Test [2] has as its target Histone deacetylase 1 (Homo sapiens, UniProt Q13547). Nature of the test: Inhibition of HDAC1 (unknown origin) incubated for 30 mins in presence of BSA and DTT by fluorescence assay.
Test [3] addresses T2, Histone deacetylase 8 (Homo sapiens) (UniProt Q9BY41).
T2 sequence (whole entry): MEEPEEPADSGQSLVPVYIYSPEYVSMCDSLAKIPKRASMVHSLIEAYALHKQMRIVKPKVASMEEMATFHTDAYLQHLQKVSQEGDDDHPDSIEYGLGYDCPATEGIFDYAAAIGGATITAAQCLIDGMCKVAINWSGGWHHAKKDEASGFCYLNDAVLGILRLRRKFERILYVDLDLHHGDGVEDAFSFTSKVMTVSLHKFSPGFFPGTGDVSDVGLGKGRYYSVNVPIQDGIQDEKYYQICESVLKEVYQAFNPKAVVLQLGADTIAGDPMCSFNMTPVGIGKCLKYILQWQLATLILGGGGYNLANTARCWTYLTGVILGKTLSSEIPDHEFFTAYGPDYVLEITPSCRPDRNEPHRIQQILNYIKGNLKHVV
Nature of the test: Inhibition of HDAC8 (unknown origin) at 1 uM incubated for 30 mins in presence of BSA and DTT by fluorescence assay. In short, it runs like this: as §1

Test [4] has as its target Histone deacetylase 5 (Homo sapiens, UniProt Q9UQL6). Nature of the test: Inhibition of HDAC5 (unknown origin) at 1 uM incubated for 30 mins in presence of BSA and DTT by fluorescence assay. A digest of the protocol:
as §1

In test [5] the target is Histone deacetylase 9 (Homo sapiens, UniProt Q9UKV0). Briefly: Inhibition of HDAC9 (unknown origin) at 1 uM incubated for 30 mins in presence of BSA and DTT by fluorescence assay. In short, it runs like this: as §1
Chain of Histone deacetylase 9 (Q9UKV0 whole entry): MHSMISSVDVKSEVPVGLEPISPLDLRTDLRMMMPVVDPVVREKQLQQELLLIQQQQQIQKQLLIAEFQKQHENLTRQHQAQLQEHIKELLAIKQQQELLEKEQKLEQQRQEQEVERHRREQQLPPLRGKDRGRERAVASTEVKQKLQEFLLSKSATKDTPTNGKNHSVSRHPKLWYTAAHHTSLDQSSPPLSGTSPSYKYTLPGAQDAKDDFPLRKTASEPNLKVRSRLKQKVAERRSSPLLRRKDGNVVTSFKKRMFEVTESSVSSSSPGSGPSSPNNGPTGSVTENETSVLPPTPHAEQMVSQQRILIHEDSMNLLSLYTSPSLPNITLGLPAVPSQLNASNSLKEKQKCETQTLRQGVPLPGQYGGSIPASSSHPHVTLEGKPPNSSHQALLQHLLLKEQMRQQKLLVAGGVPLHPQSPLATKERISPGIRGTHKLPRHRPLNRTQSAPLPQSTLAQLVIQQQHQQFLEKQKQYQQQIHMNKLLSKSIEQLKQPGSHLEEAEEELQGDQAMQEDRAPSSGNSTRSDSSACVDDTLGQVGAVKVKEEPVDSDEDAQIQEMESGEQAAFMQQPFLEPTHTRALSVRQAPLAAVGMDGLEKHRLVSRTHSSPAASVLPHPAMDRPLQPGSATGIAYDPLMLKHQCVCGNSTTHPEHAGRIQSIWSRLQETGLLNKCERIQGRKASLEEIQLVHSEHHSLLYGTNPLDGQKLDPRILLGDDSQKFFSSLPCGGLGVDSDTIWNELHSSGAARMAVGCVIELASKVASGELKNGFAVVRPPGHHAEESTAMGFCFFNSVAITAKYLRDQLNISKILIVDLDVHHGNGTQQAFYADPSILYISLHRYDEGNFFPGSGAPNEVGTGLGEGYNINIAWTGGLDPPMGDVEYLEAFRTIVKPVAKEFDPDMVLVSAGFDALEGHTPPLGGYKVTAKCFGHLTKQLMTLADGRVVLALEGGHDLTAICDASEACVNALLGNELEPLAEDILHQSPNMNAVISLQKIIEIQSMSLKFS
Test [6] deals with T3, Protein deacetylase HDAC6 (Homo sapiens) (UniProt Q9UBN7).
T3 sequence (whole entry): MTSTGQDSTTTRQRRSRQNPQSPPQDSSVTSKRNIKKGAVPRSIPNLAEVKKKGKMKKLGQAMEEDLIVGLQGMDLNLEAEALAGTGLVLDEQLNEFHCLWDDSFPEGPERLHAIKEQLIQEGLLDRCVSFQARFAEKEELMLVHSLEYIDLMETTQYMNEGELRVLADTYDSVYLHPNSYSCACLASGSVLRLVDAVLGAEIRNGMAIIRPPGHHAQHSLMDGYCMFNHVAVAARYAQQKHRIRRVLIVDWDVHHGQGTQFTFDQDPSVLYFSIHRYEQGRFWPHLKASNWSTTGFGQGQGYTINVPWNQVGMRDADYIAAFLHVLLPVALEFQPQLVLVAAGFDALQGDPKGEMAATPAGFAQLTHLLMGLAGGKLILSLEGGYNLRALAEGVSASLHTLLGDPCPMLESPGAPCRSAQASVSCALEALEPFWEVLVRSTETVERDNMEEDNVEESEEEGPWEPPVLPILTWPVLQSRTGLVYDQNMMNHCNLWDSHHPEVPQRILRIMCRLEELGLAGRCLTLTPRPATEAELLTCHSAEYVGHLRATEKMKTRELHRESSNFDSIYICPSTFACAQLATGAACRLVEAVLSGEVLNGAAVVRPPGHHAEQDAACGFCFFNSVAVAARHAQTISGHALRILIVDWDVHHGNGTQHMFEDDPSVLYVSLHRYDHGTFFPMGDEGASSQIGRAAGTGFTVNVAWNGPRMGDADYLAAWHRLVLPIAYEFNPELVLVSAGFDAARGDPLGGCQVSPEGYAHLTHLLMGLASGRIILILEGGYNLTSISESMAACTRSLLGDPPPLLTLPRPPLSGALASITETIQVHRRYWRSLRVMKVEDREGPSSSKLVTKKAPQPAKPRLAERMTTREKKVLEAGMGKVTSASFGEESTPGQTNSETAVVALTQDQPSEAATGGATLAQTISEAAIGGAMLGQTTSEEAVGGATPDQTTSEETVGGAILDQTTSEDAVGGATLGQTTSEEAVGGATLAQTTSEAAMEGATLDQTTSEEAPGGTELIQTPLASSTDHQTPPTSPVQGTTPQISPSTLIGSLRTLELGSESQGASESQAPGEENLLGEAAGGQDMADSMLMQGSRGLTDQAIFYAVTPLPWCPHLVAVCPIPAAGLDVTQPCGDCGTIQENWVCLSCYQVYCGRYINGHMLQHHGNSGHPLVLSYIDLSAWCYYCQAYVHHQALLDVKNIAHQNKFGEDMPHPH
Particulars: 1 uM.

The target in test [7] is T4, Histone deacetylase 7 (Homo sapiens) (UniProt Q8WUI4).
T4 sequence (whole entry): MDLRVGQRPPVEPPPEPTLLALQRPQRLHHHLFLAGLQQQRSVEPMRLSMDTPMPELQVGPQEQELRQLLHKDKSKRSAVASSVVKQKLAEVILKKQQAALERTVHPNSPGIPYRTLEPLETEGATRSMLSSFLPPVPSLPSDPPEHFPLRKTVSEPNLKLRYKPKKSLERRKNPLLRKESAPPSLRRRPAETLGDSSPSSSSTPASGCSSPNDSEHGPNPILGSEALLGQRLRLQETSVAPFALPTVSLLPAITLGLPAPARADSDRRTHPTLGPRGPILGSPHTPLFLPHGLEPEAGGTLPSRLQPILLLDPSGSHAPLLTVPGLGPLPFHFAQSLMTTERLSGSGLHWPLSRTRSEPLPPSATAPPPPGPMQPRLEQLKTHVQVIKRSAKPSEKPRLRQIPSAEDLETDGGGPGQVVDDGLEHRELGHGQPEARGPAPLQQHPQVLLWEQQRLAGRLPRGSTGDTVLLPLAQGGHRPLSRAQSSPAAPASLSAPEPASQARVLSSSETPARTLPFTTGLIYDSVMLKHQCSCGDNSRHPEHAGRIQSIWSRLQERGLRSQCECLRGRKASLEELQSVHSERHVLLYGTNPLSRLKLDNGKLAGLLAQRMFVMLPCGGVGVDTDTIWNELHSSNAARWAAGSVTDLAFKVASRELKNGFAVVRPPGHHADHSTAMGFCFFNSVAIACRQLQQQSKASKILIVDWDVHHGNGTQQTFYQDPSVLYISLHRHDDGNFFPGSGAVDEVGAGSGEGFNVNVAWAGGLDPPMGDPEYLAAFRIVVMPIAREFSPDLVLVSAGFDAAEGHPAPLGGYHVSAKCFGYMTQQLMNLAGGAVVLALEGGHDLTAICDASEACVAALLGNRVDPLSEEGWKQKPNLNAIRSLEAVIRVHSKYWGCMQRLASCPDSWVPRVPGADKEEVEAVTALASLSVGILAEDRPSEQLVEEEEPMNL
Briefly: Inhibition of HDAC7 (unknown origin) at 1 uM incubated for 30 mins in presence of BSA and DTT by fluorescence assay. In short, it runs like this:
as §1

By IC50 is commonly meant the point on the concentration scale where inhibition reaches its midpoint. What is called inhibition is how much of the control response was suppressed.

Chain of Histone deacetylase 1 (Q13547 whole entry): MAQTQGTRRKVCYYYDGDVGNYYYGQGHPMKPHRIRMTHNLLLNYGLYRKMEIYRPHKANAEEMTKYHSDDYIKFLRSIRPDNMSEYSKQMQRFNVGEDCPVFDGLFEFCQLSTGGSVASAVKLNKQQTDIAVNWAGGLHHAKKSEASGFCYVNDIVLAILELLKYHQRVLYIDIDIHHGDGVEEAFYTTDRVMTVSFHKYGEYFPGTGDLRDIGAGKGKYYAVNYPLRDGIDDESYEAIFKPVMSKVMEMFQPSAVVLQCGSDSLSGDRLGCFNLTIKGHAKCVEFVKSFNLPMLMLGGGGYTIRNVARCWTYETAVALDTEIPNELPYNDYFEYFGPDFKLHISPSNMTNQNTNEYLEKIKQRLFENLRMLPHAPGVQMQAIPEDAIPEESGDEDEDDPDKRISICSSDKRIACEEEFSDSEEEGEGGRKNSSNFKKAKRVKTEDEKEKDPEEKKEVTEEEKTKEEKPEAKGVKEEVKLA
Chain of Histone deacetylase 5 (Q9UQL6 whole entry): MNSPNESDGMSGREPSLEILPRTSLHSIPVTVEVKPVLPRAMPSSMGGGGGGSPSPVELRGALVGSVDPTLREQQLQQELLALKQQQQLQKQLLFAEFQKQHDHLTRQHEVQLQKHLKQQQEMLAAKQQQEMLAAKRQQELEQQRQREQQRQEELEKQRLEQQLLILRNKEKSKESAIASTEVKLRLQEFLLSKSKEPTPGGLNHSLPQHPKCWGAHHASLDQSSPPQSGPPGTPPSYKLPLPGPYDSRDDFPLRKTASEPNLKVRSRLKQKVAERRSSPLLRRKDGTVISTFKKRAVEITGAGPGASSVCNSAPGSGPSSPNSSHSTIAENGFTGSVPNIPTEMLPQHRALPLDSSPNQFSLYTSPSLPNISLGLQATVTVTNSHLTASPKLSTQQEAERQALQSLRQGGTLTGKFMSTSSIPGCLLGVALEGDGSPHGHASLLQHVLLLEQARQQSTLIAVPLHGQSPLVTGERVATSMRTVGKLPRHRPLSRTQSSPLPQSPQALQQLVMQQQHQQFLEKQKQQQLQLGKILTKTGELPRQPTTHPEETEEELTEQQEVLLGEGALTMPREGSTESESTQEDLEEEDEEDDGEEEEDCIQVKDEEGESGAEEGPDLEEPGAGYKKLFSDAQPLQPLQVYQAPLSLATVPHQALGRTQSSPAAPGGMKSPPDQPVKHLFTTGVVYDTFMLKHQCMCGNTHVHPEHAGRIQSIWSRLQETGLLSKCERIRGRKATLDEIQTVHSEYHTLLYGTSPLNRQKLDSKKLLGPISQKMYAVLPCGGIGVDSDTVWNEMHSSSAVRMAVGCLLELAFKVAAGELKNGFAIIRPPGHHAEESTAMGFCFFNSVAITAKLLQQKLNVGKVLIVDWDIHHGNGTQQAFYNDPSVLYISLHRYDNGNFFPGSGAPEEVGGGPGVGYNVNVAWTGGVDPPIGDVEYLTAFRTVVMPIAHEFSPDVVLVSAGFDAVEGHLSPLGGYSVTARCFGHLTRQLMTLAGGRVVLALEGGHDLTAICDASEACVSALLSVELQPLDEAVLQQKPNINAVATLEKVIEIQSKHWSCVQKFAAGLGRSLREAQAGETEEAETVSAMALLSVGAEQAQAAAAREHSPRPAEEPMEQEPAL

For `C/C=C1\NC(=O)[C@H]2CSSCC/C=C/[C@H](CC(=O)N[C@H](C(C)C)C(=O)N2)OC(=O)[C@H](C(C)C)NC1=O` [ROMIDEPSIN], the 50% inhibitory concentration (IC50) was determined as 0.9 nM in test [1] and 0.8 nM in test [2]. Also, the inhibition in test [3] turned out to be 36%; in test [4] it was 22%; in test [5] it was 45%; in test [6], 45%; in test [7] it was 34%.

The values above are taken from ChEMBL document CHEMBL3352121, “Modulation of Activity Profiles for Largazole-Based HDAC Inhibitors through Alteration of Prodrug Properties” (ACS Med Chem Lett, 2014).
